The results in this text go back to paper PMC6933791 (ACS Omega, 2019).

For data set [1], the system named is Na+/K+-ATPase α1,2,3 subunit of the porcine cortex. In words: Na+/K+-ATPase inhibition assay. Format: biochemical. The following applies: 0.1 μM compound, 30 min co-incubation, positive control = 100% activity. In short, it runs like this: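 Porcine cortex Na+/K+-ATPase (α1,2,3; 0.05 U/mL) was preincubated 30 min with test compound (0.1 μM) in 40 mM Tris–HCl pH 7.5, 80 mM NaCl, 1 mM EDTA and 8 mM MgAc2. ATP (4 mM) was then added and the reaction stopped after 30 min. Released Pi was read by malachite green at 600 nm after subtracting the no-enzyme control. Uninhibited enzyme defined 100% activity. Run in triplicate.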

Data set [2] has as its system A549 cells. The experiment in a line: Cell binding of radiolabeled compound. On the set-up: species or system human. The gist of the method:
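A549 and MRC-5 cells were grown in DMEM with 10% FBS and 1% penicillin/streptomycin (37 °C, 5% CO2), trypsinised, resuspended in PBS pH 7.4 and trypan-blue counted. Labelled test compound (0.1 μM), 99mTc-chelator alone (1.3 μM), or test compound plus 10-fold excess unlabelled cardenolide was shaken with 250 000 viable cells/tube (140 rpm, 120 min, 37 °C). Pellets were counted. Three biological × three technical replicates.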

Data set [3] concerns A549 cells. In words: MTT cell viability assay, A549. It counts as cell-based. The following applies: read-out: IC50 A549 cell line, 48 h, human non-small-cell lung cancer A549. In short, it runs like this: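 A549 cells (1 × 10^4/well), cultured in DMEM with 10% FBS and antibiotics, were exposed to a range of concentrations of the […] test compound for 48 h. MTT was added (1 mg/mL final) for 4 h at 37 °C, formazan was dissolved in DMSO, and absorbance was read at 570 nm. Cells given 0.5% DMSO defined 100% viability. IC50 came from dose–response curves.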

Data set [4] relates to MRC-5 cells. In words: MTT cell viability assay, MRC-5. It counts as cell-based. Particulars: read-out: IC50 non-tumor MRC-5 cell line, 48 h, human fetal lung fibroblast MRC-5.
Data set [5] can be described thus: Radiochemical stability in saline. The following applies: NaCl 0.9% (w/v), room temperature (23 °C), up to 24 h. It counts as physicochemical. In short, it runs like this:
(§1)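 The 99mTc-labelled test compound was incubated in 0.9% NaCl at 23 °C or in plasma at 37 °C with agitation. Samples were taken at 1, 2, 4, 8 and 24 h. Radiochemical purity was measured by TLC in acetone (free pertechnetate) and glacial acetic acid/water 15:85 (99mTcO2), with strips counted by scintillation. There were 6 samples per time point, each assessed in duplicate.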

Data set [6] in a line: Radiochemical stability in plasma. Format: in vitro ADME. Particulars: 37 °C, under agitation, up to 24 h. The gist of the method: as §1
The nature of data set [7]: Blood clearance in healthy mice. It counts as in vivo. Particulars: healthy BALB/c mice, i.v. tail vein. In short, it runs like this:
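Female BALB/c mice (20 g, 8 weeks old; n = 6 per time point) received 100 μL (3.7 MBq) of diluted 99mTc-labelled test compound (final volume 1800 μL) by tail vein. Blood was sampled at 5, 15, 30, 60, 120 and 240 min, weighed and counted for radioactivity. Percent injected dose per mL blood (%ID/mL) was plotted against time.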

Data set [8] is described as follows: Biodistribution in healthy mice. Format: in vivo, BALB/c mice. The following applies: i.v.

As to `C[C@]12CC[C@H](O)C[C@H]1CC[C@@H]1[C@@H]2CC[C@]2(C)[C@@H](C3=CC(=O)OC3)CC[C@]12O` [DIG, digitoxigenin], in data set [1], the “Na+/K+-ATPase enzymatic activity remaining” value is listed as “less than 50%”.

For `O=C(O)CN(CCN(CC(=O)O)CC(=O)O)CCN(CC(=O)O)CC(=O)O` [DTPA, diethylenetriaminepentaacetic acid], in data set [1], the “Na+/K+-ATPase enzymatic activity remaining” value is listed as “no influence”.

On to `O=C([O-])CN(CCN(CC(=O)[O-])CC(=O)[O-])CCN(CC(=O)[O-])CC(=O)[O-].[99Tc+4]` [^99mTc-DTPA, reference compound], for which the “Affinity to A549 cancer cells” value in data set [2] (1.3 μM, 2 h incubation, 37 °C) is given as “low affinity”.

As to ^99mTc-DTPA–digitoxigenin, in data set [3], the IC50 was 120 nM. Besides, the IC50 in data set [4] worked out at 780 nM. The “Na+/K+-ATPase enzymatic activity remaining” value in data set [1] is “less than 50%”. Moreover, the “Binding to A549 cells when co-incubated with free digitoxigenin” value in data set [2] (0.1 μM, 10-fold excess of free digitoxigenin, 2 h) is “reduced to the rate of non-tumor MRC-5 cells”. Besides, the “Binding to A549 cells compared with non-tumor MRC-5 cells” value in data set [2] (0.1 μM, 2 h incubation, 37 °C) was “significantly higher binding”. Moreover, the “Radiochemical stability in saline” value in data set [5] is “remained stable”. Besides, the “Radiochemical stability in plasma” value in data set [6] was “remained stable”. This compound also displayed a Blood half-life in data set [7] of 11.7 min. Also, in data set [8] (30 min), the “Biodistribution, blood” value is listed as 0.51 %ID/g; the “Biodistribution, heart” value is 0.31 %ID/g; the “Biodistribution, intestine” value turned out to be 24.97 %ID/g; the “Biodistribution, kidney” value is on record as 1.64 %ID/g. Also, in data set [8] (30 min), the “Biodistribution, liver” value stood at 4.74 %ID/g; the “Biodistribution, lungs” value came to 1.46 %ID/g; the “Biodistribution, muscle” value is reported as 0.50 %ID/g; the “Biodistribution, spleen” value was 0.90 %ID/g. The “Biodistribution, thyroid” value in data set [8] (30 min) is 0.59 %ID/g. Also, in data set [8] (2 h), the “Biodistribution, blood” value is on record as 0.43 %ID/g; the “Biodistribution, heart” value is listed as 0.32 %ID/g; the “Biodistribution, intestine” value stood at 27.06 %ID/g; the “Biodistribution, kidney” value is recorded as 1.48 %ID/g. In addition, in data set [8] (2 h), the “Biodistribution, liver” value came out at 2.34 %ID/g; the “Biodistribution, lungs” value was determined as 0.6 %ID/g; the “Biodistribution, muscle” value turned out to be 0.26 %ID/g; the “Biodistribution, spleen” value amounted to 0.85 %ID/g. Also, the “Biodistribution, thyroid” value in data set [8] (2 h) came to 0.59 %ID/g.
